# From ChEMBL document CHEMBL2040727, “Substituted thiazoles VI. Synthesis and antitumor activity of new 2-acetamido- and 2 or 3-propanamido-thiazole analogs” (2012)
# Experiments:
# Type in all cases: functional
# HOP-62 = test: Growth inhibition of human HOP62 cells at 10 uM after 48 hrs by coulter counter analysis; conditions: HOP-62, 48 h, read-out: GI
# How it was run: (§1)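 Single-dose NCI 60-line panel screen of test compounds. Cells grown in RPMI 1640 with 10% FBS. Compounds dissolved in DMSO, then diluted in phosphate buffer saline (final DMSO below 1%). Wells run in duplicate at 6 × 10⁴ cells/ml. Controls held PBS and DMSO at matching dilutions. Incubation 48 h at 37 °C under humidified 5% CO2. Cells diluted tenfold in saline and counted by Coulter counter. Percent growth inhibition taken from mean-graph of treated-cell growth.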
# BT-549 = test: Growth inhibition of human BT549 cells at 10 uM after 48 hrs by coulter counter analysis; conditions: BT-549, 48 h, read-out: GI; how it was run: as §1
# SR = test: Growth inhibition of human SR cells at 10 uM after 48 hrs by coulter counter analysis; conditions: read-out: GI
# How it was run: (§2)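 Single-dose screen in the NCI 60 cell line panel. Cells grown in RPMI 1640 with 10% FBS. Compounds dissolved in DMSO and diluted in phosphate buffered saline, final DMSO under 1%. Duplicate wells seeded from culture at 6 × 10⁴ cells/ml. Incubated 48 h at 37 °C, humidified, 5% CO2. Cells diluted tenfold in saline and Coulter-counted. Percent growth inhibition computed against PBS/DMSO controls.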
# OVCAR-8 = test: Growth inhibition of human OVCAR8 cells at 10 uM after 48 hrs by coulter counter analysis; conditions: OVCAR-8, 48 h, read-out: GI; how it was run: as §1
# K562 = test: Growth inhibition of human K562 cells at 10 uM after 48 hrs by coulter counter analysis; conditions: K562, 48 h, read-out: GI; how it was run: as §1
# OVCAR-3 = test: Growth inhibition of human OVCAR3 cells at 10 uM after 48 hrs by coulter counter analysis; conditions: OVCAR-3, 48 h, read-out: GI; how it was run: as §1
# DU-145 = test: Growth inhibition of human DU145 cells at 10 uM after 48 hrs by coulter counter analysis; conditions: DU-145, 48 h, read-out: GI; how it was run: as §1
# NCI-H460 = test: Growth inhibition of human NCI-H460 cells at 10 uM after 48 hrs by coulter counter analysis; conditions: NCI-H460, 48 h, read-out: GI; how it was run: as §1
# SNB-75 = test: Growth inhibition of human SNB75 cells at 10 uM after 48 hrs by coulter counter analysis; conditions: SNB-75, 48 h, read-out: GI; how it was run: as §2
# A549 = test: Growth inhibition of human A549/ATCC cells at 10 uM after 48 hrs by coulter counter analysis; conditions: A549, 48 h, read-out: GI; how it was run: as §1
# MDA-MB-231 = test: Growth inhibition of human MDA-MB-231 cells at 10 uM after 48 hrs by coulter counter analysis; conditions: MDA-MB-231, 48 h, read-out: GI; how it was run: as §1
# 786-0 = test: Growth inhibition of human 786-0 cells at 10 uM after 48 hrs by coulter counter analysis; conditions: 786-0, 48 h, read-out: GI; how it was run: as §1
# RPMI-8226 = test: Growth inhibition of human RPMI8226 cells at 10 uM after 48 hrs by coulter counter analysis; conditions: RPMI-8226, 48 h, read-out: GI; how it was run: as §1
# PC-3 = test: Growth inhibition of human PC3 cells at 10 uM after 48 hrs by coulter counter analysis; conditions: PC-3, 48 h, read-out: GI; how it was run: as §1
# UO-31 = test: Growth inhibition of human UO31 cells at 10 uM after 48 hrs by coulter counter analysis; conditions: UO-31, 48 h, read-out: GI; how it was run: as §2
# KM12 = test: Growth inhibition of human KM12 cells at 10 uM after 48 hrs by coulter counter analysis; conditions: KM12, 48 h, read-out: GI; how it was run: as §1
# HT-29 = test: Growth inhibition of human HT-29 cells at 10 uM after 48 hrs by coulter counter analysis; conditions: HT-29, 48 h, read-out: GI; how it was run: as §1
# ACHN = test: Growth inhibition of human ACHN cells at 10 uM after 48 hrs by coulter counter analysis; conditions: read-out: GI; how it was run: as §1
# HOP-92 = test: Growth inhibition of human HOP92 cells at 10 uM after 48 hrs by coulter counter analysis; conditions: HOP-92, 48 h, read-out: GI; how it was run: as §1
# CAKI-1 = test: Growth inhibition of human Caki1 cells at 10 uM after 48 hrs by coulter counter analysis; conditions: CAKI-1, 48 h, read-out: GI; how it was run: as §1
# U-251 = test: Growth inhibition of human U251 cells at 10 uM after 48 hrs by coulter counter analysis; conditions: U-251, 48 h, read-out: GI; how it was run: as §2
# SF-295 = test: Growth inhibition of human SF295 cells at 10 uM after 48 hrs by coulter counter analysis; conditions: SF-295, 48 h, read-out: GI; how it was run: as §1
# NCI-H226 = test: Growth inhibition of human NCI-H226 cells at 10 uM after 48 hrs by coulter counter analysis; conditions: NCI-H226, 48 h, read-out: GI; how it was run: as §1
# OVCAR-5 = test: Growth inhibition of human OVCAR5 cells at 10 uM after 48 hrs by coulter counter analysis; conditions: OVCAR-5, 48 h, read-out: GI; how it was run: as §1
# SW-620 = test: Growth inhibition of human SW620 cells at 10 uM after 48 hrs by coulter counter analysis; conditions: SW-620, 48 h, read-out: GI; how it was run: as §2
# CCRF-CEM = test: Growth inhibition of human CCRF-CEM cells at 10 uM after 48 hrs by coulter counter analysis; conditions: read-out: GI; how it was run: as §1
# SN12C = test: Growth inhibition of human SN12C cells at 10 uM after 48 hrs by coulter counter analysis; conditions: read-out: GI; how it was run: as §1
# HCT-116 = test: Growth inhibition of human HCT116 cells at 10 uM after 48 hrs by coulter counter analysis; conditions: HCT-116, 48 h, read-out: GI; how it was run: as §1
# NCI-H23 = test: Growth inhibition of human NCI-H23 cells at 10 uM after 48 hrs by coulter counter analysis; conditions: NCI-H23, 48 h, read-out: GI; how it was run: as §1
# SK-MEL-28 = test: Growth inhibition of human SK-MEL-28 cells at 10 uM after 48 hrs by coulter counter analysis; conditions: SK-MEL-28, 48 h, read-out: GI; how it was run: as §1
# SK-MEL-5 = test: Growth inhibition of human SK-MEL-5 cells at 10 uM after 48 hrs by coulter counter analysis; conditions: SK-MEL-5, 48 h, read-out: GI; how it was run: as §1
# NCI-H322M = test: Growth inhibition of human NCI-H322M cells at 10 uM after 48 hrs by coulter counter analysis; conditions: read-out: GI; how it was run: as §1
# T47D = test: Growth inhibition of human T47D cells at 10 uM after 48 hrs by coulter counter analysis; conditions: read-out: GI; how it was run: as §2
# MDA-MB-468 = test: Growth inhibition of human MDA-MB-468 cells at 10 uM after 48 hrs by coulter counter analysis; conditions: MDA-MB-468, 48 h, read-out: GI; how it was run: as §1
# EKVX = test: Growth inhibition of human EKVX cells at 10 uM after 48 hrs by coulter counter analysis; conditions: read-out: GI; how it was run: as §1
# [1] = Growth inhibition of human NCI-ADR-RES cells at 10 uM after 48 hrs by coulter counter analysis; conditions: read-out: GI; how it was run: as §1
SMILES,inhibition of growth at 10 µM (HOP-62),inhibition of growth at 10 µM (BT-549),inhibition of growth at 10 µM (SR),inhibition of growth at 10 µM (OVCAR-8),inhibition of growth at 10 µM (K562),inhibition of growth at 10 µM (OVCAR-3),inhibition of growth at 10 µM (DU-145),inhibition of growth at 10 µM (NCI-H460),inhibition of growth at 10 µM (SNB-75),inhibition of growth at 10 µM (A549),inhibition of growth at 10 µM (MDA-MB-231),inhibition of growth at 10 µM (786-0),inhibition of growth at 10 µM (RPMI-8226),inhibition of growth at 10 µM (PC-3),inhibition of growth at 10 µM (UO-31),inhibition of growth at 10 µM (KM12),inhibition of growth at 10 µM (HT-29),inhibition of growth at 10 µM (ACHN),inhibition of growth at 10 µM (HOP-92),inhibition of growth at 10 µM (CAKI-1),further results
CCOC(=O)c1sc(NC(=O)C(C)N2CCCCC2)nc1C (stereo not drawn),< 10%,< 10%,< 10%,< 10%,< 10%,< 10%,< 10%,< 10%,< 10%,< 10%,< 10%,< 10%,< 10%,< 10%,13.4%,< 10%,< 10%,< 10%,< 10%,12.2%,inhibition of growth at 10 µM (U-251): < 10%; inhibition of growth at 10 µM (SF-295): < 10%; inhibition of growth at 10 µM (NCI-H226): < 10%; inhibition of growth at 10 µM (OVCAR-5): < 10%; inhibition of growth at 10 µM (SW-620): < 10%; inhibition of growth at 10 µM (CCRF-CEM): < 10%; inhibition of growth at 10 µM (SN12C): < 10%; inhibition of growth at 10 µM (HCT-116): < 10%; inhibition of growth at 10 µM (NCI-H23): < 10%; inhibition of growth at 10 µM (SK-MEL-28): < 10%; inhibition of growth at 10 µM (SK-MEL-5): < 10%; inhibition of growth at 10 µM (NCI-H322M): < 10%; inhibition of growth at 10 µM (T47D): < 10%; inhibition of growth at 10 µM (MDA-MB-468): < 10%; inhibition of growth at 10 µM (EKVX): < 10%; inhibition of growth at 10 µM [1]: < 10%
CCOC(=O)c1sc(NC(=O)C(C)N2CCOCC2)nc1C (stereo not drawn),< 10%,< 10%,< 10%,< 10%,< 10%,< 10%,< 10%,< 10%,24.4%,< 10%,< 10%,< 10%,< 10%,< 10%,14.2%,< 10%,< 10%,< 10%,< 10%,< 10%,inhibition of growth at 10 µM (U-251): < 10%; inhibition of growth at 10 µM (SF-295): < 10%; inhibition of growth at 10 µM (NCI-H226): < 10%; inhibition of growth at 10 µM (OVCAR-5): < 10%; inhibition of growth at 10 µM (SW-620): < 10%; inhibition of growth at 10 µM (CCRF-CEM): < 10%; inhibition of growth at 10 µM (SN12C): < 10%; inhibition of growth at 10 µM (HCT-116): < 10%; inhibition of growth at 10 µM (NCI-H23): < 10%; inhibition of growth at 10 µM (SK-MEL-28): < 10%; inhibition of growth at 10 µM (SK-MEL-5): < 10%; inhibition of growth at 10 µM (NCI-H322M): < 10%; inhibition of growth at 10 µM (T47D): < 10%; inhibition of growth at 10 µM (MDA-MB-468): < 10%; inhibition of growth at 10 µM (EKVX): < 10%; inhibition of growth at 10 µM [1]: < 10%
CCOC(=O)c1sc(NC(=O)C(C)N2CCN(C)CC2)nc1C (stereo not drawn),< 10%,< 10%,< 10%,< 10%,< 10%,< 10%,< 10%,< 10%,< 10%,< 10%,< 10%,< 10%,< 10%,< 10%,13.1%,< 10%,< 10%,< 10%,< 10%,< 10%,inhibition of growth at 10 µM (U-251): < 10%; inhibition of growth at 10 µM (SF-295): < 10%; inhibition of growth at 10 µM (NCI-H226): < 10%; inhibition of growth at 10 µM (OVCAR-5): < 10%; inhibition of growth at 10 µM (SW-620): < 10%; inhibition of growth at 10 µM (CCRF-CEM): < 10%; inhibition of growth at 10 µM (SN12C): < 10%; inhibition of growth at 10 µM (HCT-116): < 10%; inhibition of growth at 10 µM (NCI-H23): < 10%; inhibition of growth at 10 µM (SK-MEL-28): < 10%; inhibition of growth at 10 µM (SK-MEL-5): < 10%; inhibition of growth at 10 µM (NCI-H322M): < 10%; inhibition of growth at 10 µM (T47D): < 10%; inhibition of growth at 10 µM (MDA-MB-468): < 10%; inhibition of growth at 10 µM (EKVX): < 10%; inhibition of growth at 10 µM [1]: < 10%
